Data reported in ChEMBL document CHEMBL5357044, “Discovery of a dual-acting inhibitor of interleukin-1β and STATs for the treatment of inflammatory bowel disease” (RSC Med Chem, 2024).
Activity calls are given as the source filed them. No cut-off for these calls is given here.

Tests used:
[1] = tested on: Intestine; assay: Anti-colitis activity against DSS-induced ulcerative colitis mouse model assessed as decrease in STAT-1 level in intestinal tissue at 0.2 to 0.6 mg/kg, ip treated every 72 hrs for 9 days by Western blot analysis; format: functional, organism-based; conditions: dose 0.2-0.6 mg/kg, time 9.0 day
Procedure, shortened: (§1)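 DSS model (2.5% in drinking water days 1–7, water days 8–9). Dosing was i.p. at 0.2 and 0.6 mg kg−1 in 50% PEG300 on days 2, 5, 8. Intestinal tissue taken at sacrifice on day 9. Lysed in RIPA with protease inhibitor and BCA-quantified, then run on SDS-PAGE/PVDF and probed for STAT1, STAT3, STAT5 and caspase-1. ECL detection.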

[2] = tested on: Colon; assay: Anti-colitis activity against DSS-induced ulcerative colitis mouse model assessed as decrease in infiltration of inflammatory cells in colon tissue at 0.2 to 0.6 mg/kg, ip treated every 72 hrs for 9 days by H and E staining based analysis; format: functional, organism-based; conditions: dose 0.2-0.6 mg/kg, time 9.0 day
Procedure, shortened: (§2)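 Colons were taken on day 9 from 2.5% DSS-fed mice (DSS days 1–7). Dosing was i.p. 0.2 or 0.6 mg kg−1 in 50% PEG300 on days 2, 5, 8. H&E-stained sections imaged at ×20 and scored for inflammatory infiltration, goblet cell depletion and crypt loss.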

[3] = tested on: Mus musculus; assay: Anti-colitis activity against DSS-induced ulcerative colitis mouse model assessed as decrease in hemafecia at 0.2 to 0.6 mg/kg, ip treated every 72 hrs for 9 days; format: functional, organism-based; conditions: dose 0.2-0.6 mg/kg, time 9.0 day
Procedure, shortened: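 Mice given 2.5% DSS water days 1–7, then water to day 9. Dosing: i.p. 0.2 or 0.6 mg kg−1 in 50% PEG300 on days 2, 5, 8. Body weight and fecal occult blood scored daily. Colon length measured after sacrifice on day 9. Mean ± s.e.m.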

[4] = tested on: Colon; assay: Anti-colitis activity against DSS-induced ulcerative colitis mouse model assessed as increase in crypt architecture in colon tissue at 0.2 to 0.6 mg/kg, ip treated every 72 hrs for 9 days by H and E staining based analysis; format: functional, organism-based; conditions: dose 0.2-0.6 mg/kg, time 9.0 day; procedure, shortened: as §2
[5] = target: Nlrp3/Pycard (Mus musculus) (UniProt Q8R4B8+Q9EPB4); assay: Inhibition of NLRP3-ASC interaction in LPS-treated mouse J774.A1 cells at 50 to 200 nM pretreated for 1 hr followed by nigericin treatment for 1 hr by Co-IP assay; format: cell-based; conditions: dose 50-200 nM, time 2.0 hrs
Procedure, shortened: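 Primed/treated J774A.1 cells (LPS 1 μg mL−1 5 h, compound, nigericin 10 μM 1 h) lysed on ice 30 min. Precleared with Protein A/G agarose overnight at 4 °C, then primary antibody (IgG control) overnight at 4 °C. Protein A/G added 6 h, beads washed five times with D-PBS, boiled in SDS buffer and western blotted.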

[6] = tested on: Intestine; assay: Anti-colitis activity against DSS-induced ulcerative colitis mouse model assessed as decrease in STAT-5 level in intestinal tissue at 0.2 to 0.6 mg/kg, ip treated every 72 hrs for 9 days by Western blot analysis; format: functional, organism-based; conditions: dose 0.2-0.6 mg/kg, time 9.0 day; procedure, shortened: as §1
[7] = target: T1, Signal transducer and activator of transcription 1 (Mus musculus) (UniProt P42225); assay: Inhibition of STAT1 expression in LPS-treated mouse J774.A1 cells assessed as reduction in STAT1 phosphorylation at 50 to 200 nM treated for 1 hr by Western blot analysis; format: cell-based; conditions: dose 50-200 nM
T1 sequence (whole entry): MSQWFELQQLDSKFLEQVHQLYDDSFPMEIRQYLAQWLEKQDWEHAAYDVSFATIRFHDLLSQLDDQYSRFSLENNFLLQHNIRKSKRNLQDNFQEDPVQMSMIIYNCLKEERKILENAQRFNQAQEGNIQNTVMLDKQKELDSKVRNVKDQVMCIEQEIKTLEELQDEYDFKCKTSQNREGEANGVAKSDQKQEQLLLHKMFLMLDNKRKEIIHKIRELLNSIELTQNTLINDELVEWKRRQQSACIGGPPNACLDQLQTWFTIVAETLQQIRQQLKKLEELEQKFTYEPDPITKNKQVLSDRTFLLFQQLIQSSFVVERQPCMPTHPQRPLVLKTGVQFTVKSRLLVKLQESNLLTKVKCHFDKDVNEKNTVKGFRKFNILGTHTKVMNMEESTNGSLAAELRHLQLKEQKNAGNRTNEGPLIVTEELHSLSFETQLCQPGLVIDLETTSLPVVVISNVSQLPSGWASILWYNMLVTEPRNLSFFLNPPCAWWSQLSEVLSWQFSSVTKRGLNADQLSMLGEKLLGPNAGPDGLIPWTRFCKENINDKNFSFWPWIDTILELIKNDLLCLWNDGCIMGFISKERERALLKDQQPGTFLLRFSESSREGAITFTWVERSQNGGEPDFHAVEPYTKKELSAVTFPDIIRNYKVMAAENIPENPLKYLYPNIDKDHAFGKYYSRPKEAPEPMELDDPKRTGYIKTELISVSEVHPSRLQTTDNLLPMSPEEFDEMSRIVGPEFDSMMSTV
Procedure, shortened: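 J774A.1 cells pretreated with LPS and compound, lysed in RIPA. pSTAT1, STAT1, pSTAT3, STAT3, pSTAT5 and STAT5 detected by SDS-PAGE western blot with ECL.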

[8] = target: NLR family CARD domain-containing protein 4 (Mus musculus) (UniProt Q3UP24); assay: Inhibition of NLRC4 inflammasome activation in mouse BMDM cells assessed as reduction in LPS-stimulated IL-1beta level at 50 to 200 nM pretreated for 1 hr followed by FLA-ST Ultrapure treatment for 4 hrs by ELISA; format: cell-based; conditions: dose 50-200 nM, time 5.0 hrs
Procedure, shortened: (§3)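 BMDMs (RPMI 1640, 10% FBS, Glutamax, 20 ng mL−1 M-CSF) primed with 0.5 μg mL−1 LPS for 3 h, then compound for 1 h. Stimulated 4 h with FLA-ST Ultrapure 2.5 μg mL−1 (NLRC4) or poly(dA/dT) 0.25 μg mL−1 (AIM2). IL-1β measured by ELISA.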

[9] = target: NACHT, LRR and PYD domains-containing protein 3 (Mus musculus) (UniProt Q8R4B8); assay: Inhibition of NLRP3 inflammasome activation in mouse J774.A1 cells assessed as NLRP3 ubiquitination at 100 nM pretreated for 1 hr followed by nigericin treatment for 1 hr; conditions: time 2.0 hrs
[10] = target: T2, Interferon-inducible protein AIM2 (Mus musculus) (UniProt Q91VJ1); assay: Inhibition of AIM2 inflammasome activation in mouse BMDM cells assessed as reduction in LPS-stimulated IL-1beta level at 50 to 200 nM pretreated for 1 hr followed by poly(dA/dT) treatment for 4 hrs by ELISA; format: cell-based; conditions: dose 50-200 nM, time 5.0 hrs; procedure, shortened: as §3
T2 sequence (whole entry): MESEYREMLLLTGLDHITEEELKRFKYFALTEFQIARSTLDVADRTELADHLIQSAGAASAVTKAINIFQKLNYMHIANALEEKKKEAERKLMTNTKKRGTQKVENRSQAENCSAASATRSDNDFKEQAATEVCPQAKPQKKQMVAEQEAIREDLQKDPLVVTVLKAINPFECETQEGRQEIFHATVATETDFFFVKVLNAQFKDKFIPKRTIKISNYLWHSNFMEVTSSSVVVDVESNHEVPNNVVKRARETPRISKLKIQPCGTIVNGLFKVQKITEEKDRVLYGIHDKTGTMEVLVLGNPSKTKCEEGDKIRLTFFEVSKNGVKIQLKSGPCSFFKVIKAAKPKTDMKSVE

Sequence of Nlrp3/Pycard (Mus musculus) (Q8R4B8 whole entry, looked up): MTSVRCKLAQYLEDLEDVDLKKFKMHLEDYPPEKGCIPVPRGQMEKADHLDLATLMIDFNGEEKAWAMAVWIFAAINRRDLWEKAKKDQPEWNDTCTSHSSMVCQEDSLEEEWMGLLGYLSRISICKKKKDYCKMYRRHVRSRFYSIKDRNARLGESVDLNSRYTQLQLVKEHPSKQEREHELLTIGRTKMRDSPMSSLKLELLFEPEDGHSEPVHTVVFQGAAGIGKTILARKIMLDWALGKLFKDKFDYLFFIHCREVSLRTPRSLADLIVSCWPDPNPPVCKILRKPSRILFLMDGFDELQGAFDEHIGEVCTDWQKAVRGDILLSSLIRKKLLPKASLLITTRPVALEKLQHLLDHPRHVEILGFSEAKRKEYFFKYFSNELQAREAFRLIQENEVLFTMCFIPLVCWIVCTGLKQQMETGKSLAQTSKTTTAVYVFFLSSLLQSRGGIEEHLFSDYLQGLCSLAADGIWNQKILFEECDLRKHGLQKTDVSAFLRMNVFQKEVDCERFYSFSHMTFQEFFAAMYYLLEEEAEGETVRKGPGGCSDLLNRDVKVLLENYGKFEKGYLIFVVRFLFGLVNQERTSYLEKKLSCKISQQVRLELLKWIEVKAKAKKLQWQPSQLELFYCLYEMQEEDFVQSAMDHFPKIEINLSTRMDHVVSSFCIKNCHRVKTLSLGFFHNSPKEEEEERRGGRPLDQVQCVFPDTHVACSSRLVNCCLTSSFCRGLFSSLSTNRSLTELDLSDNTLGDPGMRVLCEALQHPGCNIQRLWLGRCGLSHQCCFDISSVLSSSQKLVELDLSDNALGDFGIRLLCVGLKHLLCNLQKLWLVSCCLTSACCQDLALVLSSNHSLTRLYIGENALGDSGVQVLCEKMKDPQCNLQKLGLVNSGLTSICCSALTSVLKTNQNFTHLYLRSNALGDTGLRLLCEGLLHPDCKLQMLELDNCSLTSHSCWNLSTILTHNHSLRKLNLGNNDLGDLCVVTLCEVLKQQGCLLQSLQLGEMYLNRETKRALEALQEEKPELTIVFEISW
Sequence of Nlrp3/Pycard (Mus musculus) (Q9EPB4 whole entry, looked up): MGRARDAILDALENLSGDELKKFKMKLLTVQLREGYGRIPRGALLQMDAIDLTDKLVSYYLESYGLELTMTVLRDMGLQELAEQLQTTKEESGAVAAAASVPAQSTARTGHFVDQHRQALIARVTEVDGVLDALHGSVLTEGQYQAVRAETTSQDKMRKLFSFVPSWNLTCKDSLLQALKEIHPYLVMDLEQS
Sequence of NACHT, LRR and PYD domains-containing protein 3 (Mus musculus) (Q8R4B8 whole entry, the tested form may be a part): as the sequence (Q8R4B8 whole entry, looked up) above
Sequence of NLR family CARD domain-containing protein 4 (Mus musculus) (Q3UP24 whole entry, the tested form may be a part): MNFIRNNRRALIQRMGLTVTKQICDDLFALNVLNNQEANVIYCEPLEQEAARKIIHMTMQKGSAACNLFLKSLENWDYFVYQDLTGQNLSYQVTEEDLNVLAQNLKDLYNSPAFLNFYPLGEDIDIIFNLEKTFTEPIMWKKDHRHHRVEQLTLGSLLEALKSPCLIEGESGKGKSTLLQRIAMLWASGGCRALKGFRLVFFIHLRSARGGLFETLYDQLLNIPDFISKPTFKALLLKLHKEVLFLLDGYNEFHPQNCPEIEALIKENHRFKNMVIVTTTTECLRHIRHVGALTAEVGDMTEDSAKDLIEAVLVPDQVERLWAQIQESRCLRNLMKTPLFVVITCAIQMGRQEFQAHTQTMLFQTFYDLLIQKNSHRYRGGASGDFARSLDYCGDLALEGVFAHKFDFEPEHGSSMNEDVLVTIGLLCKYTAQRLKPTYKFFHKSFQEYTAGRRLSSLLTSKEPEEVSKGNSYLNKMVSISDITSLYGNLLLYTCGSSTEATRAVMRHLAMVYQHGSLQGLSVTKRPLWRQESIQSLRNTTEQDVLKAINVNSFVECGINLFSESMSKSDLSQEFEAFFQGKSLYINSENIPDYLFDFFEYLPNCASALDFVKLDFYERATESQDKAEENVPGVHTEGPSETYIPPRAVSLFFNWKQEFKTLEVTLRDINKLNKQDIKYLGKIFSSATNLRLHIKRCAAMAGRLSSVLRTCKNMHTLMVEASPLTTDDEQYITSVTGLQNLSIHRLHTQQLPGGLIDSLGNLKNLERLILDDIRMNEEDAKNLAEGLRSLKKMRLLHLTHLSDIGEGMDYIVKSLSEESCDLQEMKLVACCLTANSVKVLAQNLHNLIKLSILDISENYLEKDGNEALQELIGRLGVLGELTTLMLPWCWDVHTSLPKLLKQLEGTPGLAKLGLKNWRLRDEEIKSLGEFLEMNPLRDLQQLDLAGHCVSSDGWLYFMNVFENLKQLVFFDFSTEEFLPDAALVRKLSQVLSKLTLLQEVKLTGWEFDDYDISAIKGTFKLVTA

For `Cc1cc(/C=C/C(=O)c2ccc(C(=O)N[C@@H](Cc3ccccc3)C(=O)N[C@@H](CC(C)C)B(O)O)cc2)cc(C)c1O`, the Activity [1] was “Active”, the Activity [2] was “Active” and the Activity [3] was “Active”. The Activity [4] was “Active”, the inhibition [5] was “Active” and the Activity [6] was “Active”. For the same compound, the inhibition [7] was “Active”, the inhibition [8] was “inactive” and the inhibition [9] was “Active”. The inhibition [10] was “Active”.
